Experimental findings from ChEMBL document CHEMBL4414663, “Pyrazole-4-Carboxamide (YW2065): A Therapeutic Candidate for Colorectal Cancer via Dual Activities of Wnt/β-Catenin Signaling Inhibition and AMP-Activated Protein Kinase (AMPK) Activation” (J Med Chem, 2019) are described below.

Structures are written as SMILES. Calls of active or inactive are those of the source. The rule behind the calls is not given here.

Data set [1] deals with SW480. Description: Growth inhibition of human SW480 cells by Cell-titer-fluor reagent based assay. The class given is functional.
Data set [2] can be described thus: Inhibition of Wnt/beta-Catenin signaling in human SW480 cells incubated for 24 hrs by TCF/LEF dual-luciferase reporter assay. As to conditions: SW480, 24 h. The class given is cell-based. A digest of the protocol: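 SW480 or SW620 cells seeded at 200,000/well and transiently transfected 24 h later with TOPflash firefly luciferase plus pRLTK-Renilla using lipofectamine 2000. After 16 h the medium was replaced with compound at a range of concentrations, three replicates each. Dual firefly/Renilla luciferase read 24 h later.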

The species entered for a further data set is Homo sapiens. Description: Inhibition of Wnt/beta-Catenin signaling in human SW620 cells assessed as reduction in cyclinD1 mRNA expression at 10 uM incubated for 24 hrs by real-time PCR analysis. The data set is classed as cell-based. Summed up:
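SW620 cells (RPMI 1640, 10% FBS) in 6-well plates, incubated 24 h, then treated with compound at several concentrations, three replicates each, for 24 h. Total RNA isolated with Trizol/phenol-chloroform; 2 µg reverse transcribed; Wnt target gene mRNA quantified by PCR.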
For orientation: In qPCR the cycle at which signal appears reflects the starting amount.

The target of data set [3] is AMP-activated protein kinase, AMPK (Homo sapiens) (UniProt P54646+O43741+P54619+Q9UGJ0+Q9Y478+Q13131+Q9UGI9). Nature of the data set: Activation of AMPK in human SW620 cells assessed as increase in ACC phosphorylation incubated for 24 hrs by Western blot analysis. The data set is classed as cell-based. A digest of the protocol: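 SW620 cells in RPMI 1640 with 10% FBS, treated over a concentration range. Lysed in RIPA with protease inhibitors, 20 µL of 2 mg/mL protein run on 7.5% SDS-PAGE, transferred to nitrocellulose, blocked in 5% BSA. Rabbit primaries (Axin-1, ACC, pACC, AMPK, pAMPK at 1:1,000; β-actin 1:2,000) overnight at 4 °C, HRP secondary 1:8000 for 2 h, ECL.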
Background: In western blotting, separated proteins are transferred to a membrane and probed.

For data set [4], the system named is SW480. Description: Induction of apoptosis in human SW480 cells incubated for 48 hrs by AAD-7 and FITC-annexin-V staining based flow cytometry. The data set is classed as functional, cell-based.
The subject of data set [5] is SW-620. Nature of the data set: Growth inhibition of human SW620 cells over-expressing constitutively active beta-catenin S33Y mutant incubated for 72 hrs by Cell-titer-fluor reagent based assay. The data set is classed as functional. The settings on record: SW-620, 72 h. A digest of the protocol: (§1)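 SW620 cells, parental, overexpressing β-catenin S33Y, or with Axin-1 knocked down by lentiviral shRNA. Treated with compound or vehicle for 72 h.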

Data set [6] concerns SW-620. Description: Growth inhibition of human SW620 cells transfected with lentivrus-encoding shRNA against Axin-1 incubated for 72 hrs by Cell-titer-fluor reagent based assay. The class given is functional. As to conditions: SW-620, 72 h. Summed up:
as §1

Data set [7] relates to SW-620. Nature of the data set: Induction of apoptosis in human SW620 cells assessed as early apoptotic cells level at 3 uM incubated for 48 hrs by AAD-7 and FITC-annexin-V staining based flow cytometry (reference value: 18.6%). The data set is classed as functional.
Data set [8] has as its system SW-620. Description: Induction of apoptosis in human SW620 cells assessed as late apoptotic cells level at 3 uM incubated for 48 hrs by AAD-7 and FITC-annexin-V staining based flow cytometry (reference value: 7.6%). The data set is classed as functional. (In general: A flow cytometer gives signals particle by particle.)
In data set [9] the test system is SW-620. Description: Induction of apoptosis in human SW620 cells assessed as necrotic cells level at 3 uM incubated for 48 hrs by AAD-7 and FITC-annexin-V staining based flow cytometry (reference value: 0.027%). The class given is functional.
Data set [10] deals with SW-620. Description: Induction of apoptosis in human SW620 cells assessed as viable cells level at 10 uM incubated for 48 hrs by AAD-7 and FITC-annexin-V staining based flow cytometry (reference value: 73.8%). The class given is functional.
For data set [11], the system named is SW-620. Nature of the data set: Induction of apoptosis in human SW620 cells assessed as late apoptotic cells level at 10 uM incubated for 48 hrs by AAD-7 and FITC-annexin-V staining based flow cytometry (reference value: 7.6%). The class given is functional.
The target in data set [12] is Ribosomal protein S6 kinase alpha-3 (Homo sapiens) (UniProt P51812). Nature of the data set: Inhibition of RPS6KA3 (unknown origin) at 1000 nM relative to control. Summed up:
(§2)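 Single-concentration screen at 1000 nM against a 273-kinase panel, reported as percent inhibition.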

Data set [13] deals with Cyclin-dependent kinase 17 (Homo sapiens) (UniProt Q00537). Nature of the data set: Inhibition of CDK17 (unknown origin) at 1000 nM relative to control. A digest of the protocol:
as §2

Data set [14] deals with High affinity nerve growth factor receptor (Homo sapiens) (UniProt P04629). Nature of the data set: Inhibition of NTRK1 (unknown origin) at 1000 nM relative to control. A digest of the protocol:
as §2

Data set [15] deals with Proto-oncogene tyrosine-protein kinase Src (Homo sapiens) (UniProt P12931). Nature of the data set: Inhibition of SRC (unknown origin) at 1000 nM relative to control. Summed up: as §2
Chain of Proto-oncogene tyrosine-protein kinase Src (Homo sapiens) (P12931 2-536 limits assumed): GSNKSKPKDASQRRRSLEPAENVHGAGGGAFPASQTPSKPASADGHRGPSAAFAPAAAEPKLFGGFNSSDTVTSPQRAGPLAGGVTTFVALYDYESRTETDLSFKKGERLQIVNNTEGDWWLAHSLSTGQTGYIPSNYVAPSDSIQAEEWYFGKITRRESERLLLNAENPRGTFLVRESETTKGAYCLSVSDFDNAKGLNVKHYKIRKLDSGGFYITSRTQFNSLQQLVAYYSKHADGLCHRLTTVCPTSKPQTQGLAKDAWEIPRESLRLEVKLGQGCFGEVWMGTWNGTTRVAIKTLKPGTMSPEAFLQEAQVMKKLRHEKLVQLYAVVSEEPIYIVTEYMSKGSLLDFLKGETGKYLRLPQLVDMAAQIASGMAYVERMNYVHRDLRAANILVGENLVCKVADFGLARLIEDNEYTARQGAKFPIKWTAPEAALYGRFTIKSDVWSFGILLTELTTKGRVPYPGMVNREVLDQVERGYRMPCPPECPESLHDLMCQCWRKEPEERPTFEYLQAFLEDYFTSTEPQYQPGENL
Data set [16] in a line: Cmax in C57BL/6J mouse at 5 mg/kg, po by UPLC-MS analysis. The class given is ADME, organism-based. Details: dose 5 mg/kg, route oral. As to conditions: in vivo. Summed up:
(§3)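 Male C57BL/6J mice, 2-3 months, 23-26 g. Single 5 mg/kg dose in 5% Kolliphor in saline, given iv (n=3) or by oral gavage (n=5). Tail-vein blood taken at 0.25, 0.5, 1, 4, 8 and 12 h and spun to plasma. Plasma analysed by LC-MS/MS on a triple quadrupole with a C18 column. Parameters from non-compartmental analysis.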

A short description of data set [17]: Half life in C57BL/6J mouse at 5 mg/kg, po by UPLC-MS analysis. As to conditions: in vivo. The class given is ADME, organism-based. A digest of the protocol: as §3
The test system of data set [18] is SW-620. Nature of the data set: Antitumor activity against human SW620 cells xenografted in nude mouse assessed as reduction in tumor weight at 10 mg/kg, ip QD for 32 consecutive days. The class given is functional, organism-based. Summed up:
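Six-week-old nude mice injected subcutaneously with 2×10^6 SW620 cells. Randomised at mean tumor volume 100–200 mm³ (n=6/group). Given 10 or 50 mg/kg ip daily for 32 consecutive days; vehicle 10% DMSO, 10% Kolliphor, 80% saline. Tumor volume measured every other day. Tumors weighed after euthanasia at day 32. t test against vehicle.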

Data set [19] in a line: Toxicity in C57BL/6 mouse assessed as effect on BUN level at 100 mg/kg/day, ip for 21 days. The data set is classed as organism-based. As to conditions: in vivo, 504 h.
The test system of data set [20] is Mus musculus. Description: Activation of AMPK in nude mouse xenografted with human SW620 cells assessed as increase in AMPK phosphorylation at 50 mg/kg, ip QD for 32 consecutive days by Western blot analysis. The data set is classed as functional, organism-based. Summed up:
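Nude mice carried subcutaneous SW620 xenografts (2×10^6 cells, right flank). Dosing began once mean tumor volume reached 100–200 mm³: 50 mg/kg ip once daily for 32 days, vehicle 10% DMSO/10% Kolliphor/80% saline. Tumors taken at day 32 and lysed in RIPA with protease inhibitors. Western blot with 20 µL of 2 mg/mL lysate on 7.5% SDS-PAGE, probed for pAMPK/AMPK or pACC/ACC, ECL detection.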

Data set [21] deals with Mus musculus. Nature of the data set: Inhibition of Wnt/beta-Catenin signaling in nude mouse xenografted with human SW620 cells assessed as reduction in MMP7 mRNA expression at 50 mg/kg, ip QD for 32 consecutive days by RT-PCR analysis. As to conditions: in vivo. The data set is classed as organism-based. A digest of the protocol:
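Six-week-old nude mice implanted subcutaneously in the right flank with 2×10^6 SW620 cells. Randomized at mean tumor volume 100–200 mm³, n = 6/group. Dosed IP once daily for 32 days at 10 or 50 mg/kg, or vehicle (10% DMSO, 10% Kolliphor, 80% saline). Tumors collected at day 32; Axin-2, MMP-7 and S100A4 expression measured by RT-PCR.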

Chain of High affinity nerve growth factor receptor (Homo sapiens) (P04629 33-796 limits assumed): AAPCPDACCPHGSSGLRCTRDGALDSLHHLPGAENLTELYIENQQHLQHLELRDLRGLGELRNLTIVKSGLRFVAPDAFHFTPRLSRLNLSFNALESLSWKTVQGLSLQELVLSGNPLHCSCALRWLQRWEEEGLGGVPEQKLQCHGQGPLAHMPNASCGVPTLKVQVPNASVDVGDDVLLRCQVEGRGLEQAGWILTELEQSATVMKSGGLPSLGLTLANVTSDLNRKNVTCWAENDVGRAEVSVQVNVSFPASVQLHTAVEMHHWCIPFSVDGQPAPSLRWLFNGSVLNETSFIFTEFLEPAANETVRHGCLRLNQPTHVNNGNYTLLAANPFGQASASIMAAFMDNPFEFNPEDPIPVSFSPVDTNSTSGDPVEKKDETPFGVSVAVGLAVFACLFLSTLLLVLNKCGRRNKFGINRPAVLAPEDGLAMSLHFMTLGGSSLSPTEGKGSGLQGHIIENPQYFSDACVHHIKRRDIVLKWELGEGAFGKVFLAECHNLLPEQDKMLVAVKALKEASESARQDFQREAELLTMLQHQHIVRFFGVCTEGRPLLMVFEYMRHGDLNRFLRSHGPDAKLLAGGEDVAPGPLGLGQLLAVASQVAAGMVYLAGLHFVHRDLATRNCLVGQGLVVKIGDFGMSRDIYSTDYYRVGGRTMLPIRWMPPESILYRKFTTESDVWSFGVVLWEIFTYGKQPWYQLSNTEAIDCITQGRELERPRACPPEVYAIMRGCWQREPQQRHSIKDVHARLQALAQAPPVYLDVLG
Chain of Cyclin-dependent kinase 17 (Homo sapiens) (Q00537 whole entry, looked up): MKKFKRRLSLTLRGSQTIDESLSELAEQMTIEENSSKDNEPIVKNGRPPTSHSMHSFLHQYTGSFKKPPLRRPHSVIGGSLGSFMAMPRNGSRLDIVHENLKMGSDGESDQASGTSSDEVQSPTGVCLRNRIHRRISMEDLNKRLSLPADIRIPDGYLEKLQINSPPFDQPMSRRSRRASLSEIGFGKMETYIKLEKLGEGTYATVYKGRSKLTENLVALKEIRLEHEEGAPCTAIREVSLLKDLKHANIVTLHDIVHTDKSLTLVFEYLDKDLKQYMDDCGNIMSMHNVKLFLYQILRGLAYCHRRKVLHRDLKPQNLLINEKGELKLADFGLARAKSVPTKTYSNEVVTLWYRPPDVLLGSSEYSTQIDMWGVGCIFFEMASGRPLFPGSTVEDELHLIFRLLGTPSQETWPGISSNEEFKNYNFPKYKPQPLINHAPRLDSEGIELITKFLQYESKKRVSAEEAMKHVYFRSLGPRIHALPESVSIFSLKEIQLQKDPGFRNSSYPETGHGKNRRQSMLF
Chain of Ribosomal protein S6 kinase alpha-3 (Homo sapiens) (P51812 whole entry): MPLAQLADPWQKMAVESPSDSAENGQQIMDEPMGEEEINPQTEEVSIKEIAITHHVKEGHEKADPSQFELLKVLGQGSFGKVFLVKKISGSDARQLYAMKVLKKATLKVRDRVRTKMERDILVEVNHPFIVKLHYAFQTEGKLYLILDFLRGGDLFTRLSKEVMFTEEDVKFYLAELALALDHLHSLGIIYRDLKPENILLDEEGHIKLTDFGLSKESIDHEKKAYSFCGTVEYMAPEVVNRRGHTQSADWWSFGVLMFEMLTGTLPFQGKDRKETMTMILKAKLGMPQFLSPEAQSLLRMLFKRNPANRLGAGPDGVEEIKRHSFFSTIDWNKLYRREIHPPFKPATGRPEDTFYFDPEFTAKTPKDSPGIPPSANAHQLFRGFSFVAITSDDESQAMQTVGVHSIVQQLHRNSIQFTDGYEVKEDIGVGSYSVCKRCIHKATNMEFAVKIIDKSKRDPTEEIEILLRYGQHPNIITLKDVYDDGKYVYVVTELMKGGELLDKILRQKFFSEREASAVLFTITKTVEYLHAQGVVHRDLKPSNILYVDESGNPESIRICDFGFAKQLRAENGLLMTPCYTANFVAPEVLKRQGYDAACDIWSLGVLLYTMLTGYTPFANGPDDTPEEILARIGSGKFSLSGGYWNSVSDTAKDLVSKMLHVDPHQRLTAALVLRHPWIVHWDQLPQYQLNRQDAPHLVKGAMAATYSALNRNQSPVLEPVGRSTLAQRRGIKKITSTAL

The term GI50 denotes the concentration giving 50% growth inhibition. Read a low GI50 as greater sensitivity of the cells. What is called IC50 is the concentration that inhibits the measured activity by half. A lower IC50 goes with greater potency. As a reminder, the inhibition is how much of the control response was suppressed. Broadly, the Cmax is the peak of the concentration-time curve. What is called half-life is the time in which the quantity being followed falls by half. A low value points to rapid decline. Turning to `Cc1c(C(=O)Nc2ccc3ccccc3n2)cnn1-c1ccccc1Br`, halving of growth in the data set with SW480 [1] (GI50) required 2400 nM. The IC50 in data set [2] came to 1.15 nM; in the data set on SW-620 [5], 67.8 nM; with SW-620 [6], 85.4 nM. Also, the inhibition result (in the data set filed under Homo sapiens; in [13]; in data set [14]; in data set [15]) was “Active” throughout. Besides, the Activity result in data set [3] was “Dose-dependent effect”; with SW480 [4], “Dose-dependent effect”; with SW-620 [7], 35.7%; in the data set on SW-620 [8], 19.2%; with SW-620 [9] it was 0.048%; in the data set with SW-620 [10], 22.1%. In addition, the Activity in the data set with SW-620 [11] was 20%; in [19], “Non-Toxic”. In [12], the inhibition is 39%. This molecule displayed a Cmax in [16] of 5200 ng/mL. The molecule further had a half-life in data set [17] of 2.9 h. For the same molecule, the outcome in the data set with SW-620 [18] and with Mus musculus [20] was Active. In the data set with Mus musculus [21], the “inhibition (INH)” value is on record as “Active”.
